Screens (PubChem)
This is a sample that favours compounds with a hit; in the whole collection about 3.5% have one here.
MEKK3 PB1 HTS – raises or lowers MEK5 binding to the human MEKK3 PB1 domain; Q99759; bead-based flow cytometry, Alexa488-MEK5 binding to MEKK3; actives lie on both sides; 0 = blocked by unlabeled MEK5, 100 = vehicle; actives 1.4% (n = 290,000); binding response (% of control), % at 10 µM; AID 1529;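 active means binding response more than 3 SD above or below the average of its plate-row segment, actives on both sides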;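 further: Alexa488 bead fluorescence after subtracting the streptavidin-only scavenger bead signal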
MEKK2mut PB1 HTS – signal of MEK5 binding to mutant human MEKK2 PB1 domain. bead flow cytometry, Alexa488-MEK5 binding to MEKK2 mutant. percent response, % at 10 µM. actives 0.35% (n = 290,000). AID 1530; in the data active means percent response above about 24%, passing the limit was not always enough
WT yeast gro inh – growth inhibition of WT yeast, mitochondrial fusion screen | mitochondrial fusion phenotypic screen, WT strain | actives 2.1% (n = 190,000) | AID 1362 | inhibition, % at 10 µM; in the data active means inhibition above about 58%; tested in S. cerevisiae
MEKK2wt PB1 HTS – raises or lowers MEK5 binding to wildtype human MEKK2 PB1 domain; binding response (% of control), % at 10 µM; actives 1.1% (n = 290,000); bead flow cytometry, Alexa488-MEK5 binding to MEKK2 WT; actives lie on both sides; in the data active means binding response below about 67% or above about 130%
ABCG2 block – human ABCG2 inhibition, ABCB1 as counter-screen. inhibition, % at 6.6 µM. actives 0.1% (n = 190,000). Q9UNQ0. IgMXP3 cells, JC-1 efflux, flow cytometry;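 active means inhibition above 80%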;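 further: 0% = DMSO and 100% = nicardipine control wells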
Target sequence (Q9UNQ0 whole entry, looked up): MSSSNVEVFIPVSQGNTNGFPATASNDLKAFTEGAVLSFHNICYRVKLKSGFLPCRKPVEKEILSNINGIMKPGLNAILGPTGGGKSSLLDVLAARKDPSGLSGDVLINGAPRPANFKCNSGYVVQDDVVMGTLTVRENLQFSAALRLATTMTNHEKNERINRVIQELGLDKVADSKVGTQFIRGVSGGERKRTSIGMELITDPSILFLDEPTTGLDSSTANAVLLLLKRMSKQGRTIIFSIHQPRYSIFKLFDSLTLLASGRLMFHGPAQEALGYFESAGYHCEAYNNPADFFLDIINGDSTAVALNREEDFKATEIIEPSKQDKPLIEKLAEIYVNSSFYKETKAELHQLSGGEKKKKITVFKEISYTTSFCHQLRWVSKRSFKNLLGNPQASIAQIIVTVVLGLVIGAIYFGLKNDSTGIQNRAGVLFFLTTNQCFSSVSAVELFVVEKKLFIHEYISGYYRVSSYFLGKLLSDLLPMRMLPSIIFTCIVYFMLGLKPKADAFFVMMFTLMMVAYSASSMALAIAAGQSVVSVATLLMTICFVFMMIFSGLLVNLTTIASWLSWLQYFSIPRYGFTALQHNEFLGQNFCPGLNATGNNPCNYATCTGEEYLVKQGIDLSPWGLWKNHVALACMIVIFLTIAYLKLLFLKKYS
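Test system: IgMXP3 (ABCG2) plus far-red-tagged CCRF-Adr (ABCB1) cells / Amount: 3 million cells/mL in well / Reagent: JC-1 transporter substrate / Timing: 10 min compound exposure, 25 °C / Signal: flow cytometry, 530 nm JC-1 signal / Read-out: percent efflux inhibition, scaled nicardipine 100% to DMSO 0% / Benchmarks: nicardipine as high control, DMSO as low control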
ABCB1 block – blocks JC-1 efflux by human ABCB1 transporter; P08183; CCRF-Adr cells, flow cytometry; inhibition, % at 6.6 µM; actives 0.067% (n = 190,000); AID 1326; in the data active means inhibition above about 40%;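 further: 0% = vehicle and 100% = reference inhibitor; higher value means more JC-1 retained so stronger ABCB1 efflux block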
Numbers without * were called inactive; [ ] = another dose, or the depositor's remark.

Results for COc1ccccc1Nc1ncnc2nc[nH]c12 ?
MEKK3 PB1 HTS: 104.0; MEKK2mut PB1 HTS: 4.0; WT yeast gro inh: 69.9*; MEKK2wt PB1 HTS: 109.0; ABCG2 block: 2.4; ABCB1 block: 0.3

How did O=C(Nc1sc2c(c1C(=O)O)CCC2)C(=O)N1CCOCC1 do in these assays?
MEKK3 PB1 HTS: 101.0; MEKK2mut PB1 HTS: 4.0; MEKK2wt PB1 HTS: 108.0

How did O=C(Nn1c(C2CCCCC2)nc2ccccc2c1=O)c1ccc(Cl)c([N+](=O)[O-])c1 do in these assays?
MEKK3 PB1 HTS: 98.0; MEKK2mut PB1 HTS: -2.0; WT yeast gro inh: 81.6*; MEKK2wt PB1 HTS: 99.0; ABCG2 block: 11.2; ABCB1 block: 0.9

Results for NC(=O)c1cc(Cc2ccccc2)sc1NC(=O)c1ccco1 ?
MEKK3 PB1 HTS: 100.0; MEKK2mut PB1 HTS: 0.0; WT yeast gro inh: 72.3*; MEKK2wt PB1 HTS: 102.0; ABCG2 block: -0.2; ABCB1 block: -0.2

What do the screens show for `CSc1nc(N2CCN(CCO)CC2)c2sc3nc(-c4ccco4)c4c(c3c2n1)CCC4`?
WT yeast gro inh: 93.2*

How did N#CCSc1nc2c(cc1C#N)CCCCCC2 do in these assays?
MEKK3 PB1 HTS: 93.0; MEKK2mut PB1 HTS: 0.0; WT yeast gro inh: -2.4; MEKK2wt PB1 HTS: 95.0; ABCG2 block: -0.1; ABCB1 block: 0.0

Results for Cc1cccc(C)c1-n1nnnc1C1(Nc2ccccc2)CCCCC1 ?
WT yeast gro inh: 73.2*; ABCG2 block: 2.5; ABCB1 block: 0.7

Results for Cc1nc2nc(SCC(=O)N3CCOCC3)nn2c(C)c1Cc1c(F)cccc1Cl ?
MEKK3 PB1 HTS: 2.0*[inhibitor]; MEKK2mut PB1 HTS: -15.0; WT yeast gro inh: 0.3; MEKK2wt PB1 HTS: 2.0*[inhibitor]; ABCG2 block: 0.2; ABCB1 block: 0.7

What do the screens show for `c1ccc(-c2noc(CN3CCN(C(c4ccccc4)c4ccccc4)CC3)n2)cc1`?
MEKK3 PB1 HTS: 104.0; MEKK2mut PB1 HTS: 5.0; WT yeast gro inh: 74.8*; MEKK2wt PB1 HTS: 108.0; ABCG2 block: -0.9; ABCB1 block: 0.1

Results for O=C(N1CCN(c2ccccn2)CC1)N1c2ccccc2Sc2ccccc21 ?
WT yeast gro inh: 71.5*; ABCG2 block: -4.6; ABCB1 block: 0.1

How did CC(C)CC(C(=O)NC(C)(C)C)N(CC1CCCO1)C(=O)c1snc(C(N)=O)c1N (configuration not stated) do in these assays?
MEKK3 PB1 HTS: 91.0; MEKK2mut PB1 HTS: -8.0; WT yeast gro inh: -6.2; MEKK2wt PB1 HTS: 91.0; ABCG2 block: 0.6; ABCB1 block: 1.3

What do the screens show for `Cc1ccccc1CNc1ccc(C(CC(N)=O)NC(=O)c2ccccc2)cc1[N+](=O)[O-]` (configuration not stated)?
MEKK3 PB1 HTS: 96.0; MEKK2mut PB1 HTS: 1.0; MEKK2wt PB1 HTS: 98.0

Results for CC(=O)Nc1ccc(NC(=O)CSc2nnc(NC(=O)C3CC(=O)N(c4ccc(F)cc4)C3)s2)cc1 (configuration not stated) ?
MEKK3 PB1 HTS: 102.0; MEKK2mut PB1 HTS: 6.0; MEKK2wt PB1 HTS: 107.0

Results for CCOc1ccccc1N1CCN(C(=S)NCc2ccccc2)CC1 ?
MEKK3 PB1 HTS: 84.0; MEKK2mut PB1 HTS: -1.0; WT yeast gro inh: 23.3; MEKK2wt PB1 HTS: 92.0; ABCG2 block: -2.9; ABCB1 block: -1.0

What do the screens show for `O=C(CSC1CN(C(c2ccccc2)c2ccccc2)C1)N/N=C/c1ccccc1`?
MEKK3 PB1 HTS: 108.0; MEKK2mut PB1 HTS: 3.0; MEKK2wt PB1 HTS: 101.0

How did COc1ccc(N2C(=O)CS/C2=N\C(=S)Nc2ccccc2)cc1 do in these assays?
MEKK3 PB1 HTS: 104.0; MEKK2mut PB1 HTS: -1.0; MEKK2wt PB1 HTS: 99.0

Results for CCCCCOc1ccc(CSCCNC(=S)Nc2ccccc2)cc1 ?
MEKK3 PB1 HTS: 101.0; MEKK2mut PB1 HTS: 1.0; WT yeast gro inh: 68.3*; MEKK2wt PB1 HTS: 105.0; ABCG2 block: 21.0; ABCB1 block: 0.6

How did Cc1c(N=C2Nc3cccc4cccc2c34)c(=O)n(-c2ccccc2)n1C do in these assays?
MEKK3 PB1 HTS: 114.0; MEKK2mut PB1 HTS: 8.0; WT yeast gro inh: -7.5; MEKK2wt PB1 HTS: 109.0; ABCG2 block: 18.2; ABCB1 block: 0.3

What do the screens show for `CCN(CCn1cccn1)Cc1ccccc1OCC(O)CN1CCc2ccccc2C1` (configuration not stated)?
MEKK3 PB1 HTS: 101.0; MEKK2mut PB1 HTS: 13.0; WT yeast gro inh: 5.5; MEKK2wt PB1 HTS: 119.0; ABCG2 block: 2.6; ABCB1 block: 0.6

How did CN1CCN(C(=S)c2cn(Cc3ccccc3)c3ccccc23)CC1 do in these assays?
MEKK3 PB1 HTS: 105.0; MEKK2mut PB1 HTS: -3.0; WT yeast gro inh: 19.2; MEKK2wt PB1 HTS: 107.0; ABCG2 block: 3.5; ABCB1 block: 2.1

How did Clc1ccc2c(N/N=C/c3ccc(Br)cc3)ccnc2c1 do in these assays?
MEKK3 PB1 HTS: 90.0; MEKK2mut PB1 HTS: -1.0; WT yeast gro inh: 98.7*; MEKK2wt PB1 HTS: 116.0; ABCG2 block: -0.6; ABCB1 block: -0.4

How did CCC(=C(c1ccc(OC)cc1)c1ccc(OC)cc1)c1cn(CC(O)CN2CCN(C)CC2)c2ccccc12 (configuration not stated) do in these assays?
WT yeast gro inh: 80.3*; ABCG2 block: 3.5; ABCB1 block: 3.3

How did COCCCN1C(=O)C(=O)/C(=C(/O)c2ccc(OC)cc2)C1c1ccc(O)c(OC)c1 (configuration not stated) do in these assays?
MEKK3 PB1 HTS: 100.0; MEKK2mut PB1 HTS: 3.0; WT yeast gro inh: -8.2; MEKK2wt PB1 HTS: 99.0; ABCG2 block: 3.3; ABCB1 block: 0.9

How did CCOc1cccc(SCc2noc(C(=O)NCC3CCCO3)c2C(=O)O)c1 (configuration not stated) do in these assays?
MEKK3 PB1 HTS: 106.0; MEKK2mut PB1 HTS: 5.0; WT yeast gro inh: -5.6; MEKK2wt PB1 HTS: 106.0; ABCG2 block: 0.1; ABCB1 block: 0.0

Results for CC(Sc1nc2ccccc2s1)C(=O)Nc1ccc2c(c1)OCO2 (configuration not stated) ?
MEKK3 PB1 HTS: 96.0; MEKK2mut PB1 HTS: -2.0; WT yeast gro inh: 2.5; MEKK2wt PB1 HTS: 92.0; ABCG2 block: 10.2; ABCB1 block: 0.1

How did COC(=O)c1cn(C(=O)c2ccc(C)cc2C)c2ccccc12 do in these assays?
MEKK3 PB1 HTS: 102.0; MEKK2mut PB1 HTS: -1.0; WT yeast gro inh: 60.5*; MEKK2wt PB1 HTS: 101.0; ABCG2 block: 3.8; ABCB1 block: 0.6

Results for CCCn1c(=O)c(C(=O)NNS(=O)(=O)c2ccc(Cl)cc2)c(O)c2ccccc21 ?
MEKK3 PB1 HTS: 98.0; MEKK2mut PB1 HTS: -2.0; WT yeast gro inh: 22.4; MEKK2wt PB1 HTS: 95.0; ABCG2 block: -1.8; ABCB1 block: -0.3

What do the screens show for `CCOC(=O)c1sc2cc([N+](=O)[O-])cc(SCC(=O)OC)c2c1N`?
MEKK3 PB1 HTS: 100.0; MEKK2mut PB1 HTS: -1.0; WT yeast gro inh: 7.1; MEKK2wt PB1 HTS: 92.0; ABCG2 block: 40.1; ABCB1 block: 2.8
